# ChEMBL document CHEMBL5365541, “Designing peptide amphiphiles as novel antibacterials and antibiotic adjuvants against gram-negative bacteria” (Bioorg Med Chem, 2023)
# Activity calls are given as the source filed them. The rule behind the calls is not given here. Starred links: 1 amine or outer side, 2 acyl side, 3 side chain; linkers in the order of their positions; H or OH if unused. Non-standard residues stand in square brackets, D forms with d. Residues, ends and D or L forms follow the SMILES beside them. X2 = CCCCCCCCCCCCCCCCN([C@@H](C)C(=O)[*:2])[*:1]
# What was measured:
# [1] = Retention time of the compound by RP-HPLC analysis; type: physicochemical
# Method in brief: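 Reverse-phase HPLC, linear gradient 0–100% acetonitrile in water with 0.1% TFA over 20 min; retention time recorded.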
# Acinetobacter baumannii [2] = assay: Antibacterial activity against Acinetobacter baumannii incubated for 20 to 24 hrs by broth microdilution method; type: functional; conditions: time 20-24 hrs
# Method in brief: (§1)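 Broth microdilution: colonies suspended directly to 1.5×10^8 CFU/mL (0.5 McFarland), then diluted in Mueller–Hinton broth to ~10^5 CFU/mL final. PA stock 1 mg/mL in water, pH 7, serially diluted in MHB. Plates incubated 20–24 h at 37 °C. MIC = lowest concentration inhibiting growth, read as OD600 with optional 1% TTC staining. Triplicate.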
# Escherichia coli [3] = assay: Antibacterial activity against Escherichia coli K12 incubated for 20 to 24 hrs by broth microdilution method; type: functional; conditions: time 20-24 hrs; method in brief: as §1
# Staphylococcus aureus [4] = assay: Antibacterial activity against methicillin-resistant Staphylococcus aureus JE2 incubated for 20 to 24 hrs by broth microdilution method; type: functional; conditions: time 20-24 hrs
# Method in brief: (§2)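 Broth microdilution in MHB: direct colony suspension at 0.5 McFarland diluted to ~10^5 CFU/mL final; peptide stock 1 mg/mL in water at pH 7, serially diluted. Incubated 20-24 h at 37 °C; MIC taken as the lowest concentration inhibiting growth (OD 600 nm, 1% TTC stain); triplicate; vancomycin and gentamicin as positive controls.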
# Staphylococcus aureus [5] = assay: Antibacterial activity against methicillin-resistant Staphylococcus aureus 13C incubated for 20 to 24 hrs by broth microdilution method; type: functional; conditions: time 20-24 hrs; method in brief: as §2
# Staphylococcus aureus [6] = assay: Antibacterial activity against methicillin-resistant Staphylococcus aureus LAC incubated for 20 to 24 hrs by broth microdilution method; type: functional; conditions: time 20-24 hrs; method in brief: as §2
# Escherichia coli [7] = assay: Synergistic antibacterial activity against Escherichia coli K12 assessed as fractional inhibitory concentration index incubated for 20 to 24 hrs in presence of rifampicin by checkerboard broth microdilution assay; type: functional; conditions: time 20-24 hrs
# Method in brief: (§3)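 Checkerboard broth microdilution. E. coli K12 or A. baumannii clinical isolate grown to mid-log (OD ~0.8) and diluted to ~10^5 CFU/mL in MHB. Two-fold dilutions of rifampicin or vancomycin run across the plate against two-fold PA dilutions down it. Incubated 20–24 h at 37 °C, OD read at 470 nm. FICi calculated from the combination MICs.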
# Acinetobacter baumannii [8] = assay: Synergistic antibacterial activity against Acinetobacter baumannii assessed as fractional inhibitory concentration index incubated for 20 to 24 hrs in presence of rifampicin by checkerboard broth microdilution assay; type: functional; conditions: time 20-24 hrs; method in brief: as §3
# Cell membrane [9] = assay: Induction of inner membrane permeability in Escherichia coli K12 at 4 ug/mL by propidium iodide staining based spectrofluorometry; type: subcellular; conditions: dose 4.0 µg/ml
# Method in brief: (§4)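 E. coli K12 grown in MHB to mid-log, washed twice in PBS, and diluted to 10^6 CFU/mL in 5 mM HEPES + glucose. Cells preincubated with […] at least 15 min at 37 °C. Then treated with agent at 1/8, 1× or 2× MIC, or with PA–vancomycin 1:1. Fluorescence read at ex 535 / em 615 nm. Polymyxin B as positive control; untreated cells as negative control.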
# Cell membrane [10] = assay: Induction of inner membrane permeability in Escherichia coli K12 at 8 to 16 ug/mL by propidium iodide staining based spectrofluorometry; type: subcellular; conditions: dose 8-16 µg/ml; method in brief: as §4
# Staphylococcus aureus [11] = assay: Induction of morphological changes in methicillin-resistant Staphylococcus aureus JE2 assessed as membrane deformations with protruding bumps at 8 ug/ml incubated for 2 hrs by scanning electron microscopy; type: functional, organism-based; conditions: dose 8.0 µg/ml
# Staphylococcus aureus [12] = assay: Induction of morphological changes in methicillin-resistant Staphylococcus aureus JE2 assessed as membrane deformations with protruding holes at 8 ug/ml incubated for 2 hrs by scanning electron microscopy; type: functional, organism-based; conditions: dose 8.0 µg/ml
# Staphylococcus aureus [13] = assay: Induction of morphological changes in Methicillin-resistant Staphylococcus aureus JE2 assessed as cytoplasmic leakage at 8 ug/ml incubated for 2 hrs by scanning electron microscopy; type: functional, organism-based; conditions: dose 8.0 µg/ml
# Escherichia coli [14] = assay: Induction of morphological changes in Escherichia coli K12 assessed as membrane deformations with protruding bumps at 8 ug/ml incubated for 2 hrs by scanning electron microscopy; type: functional, organism-based; conditions: dose 8.0 µg/ml
# Escherichia coli [15] = assay: Induction of morphological changes in Escherichia coli K12 assessed as membrane deformations with protruding holes at 8 ug/ml incubated for 2 hrs by scanning electron microscopy; type: functional, organism-based; conditions: dose 8.0 µg/ml
# Escherichia coli [16] = assay: Induction of morphological changes in Escherichia coli K12 assessed as cytoplasmic leakage at 8 ug/ml incubated for 2 hrs by scanning electron microscopy; type: functional, organism-based; conditions: dose 8.0 µg/ml
# Staphylococcus aureus [17] = assay: Antibacterial activity against methicillin resistant Staphylococcus aureus JE2 measured over 21 days by broth microdilution method; type: functional, organism-based; conditions: time 21.0 day
# HEK293 = assay: Cytotoxicity against HEK293 cells assessed as reduction in cell viability at 64 to 256 ug/ml incubated for 24 hrs by XTT assay; type: toxicity, cell-based; conditions: human, hek293, 24 h, dose 64-256 µg/ml
# Method in brief: (§5)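 HEK-293 cells, passages 3–8, seeded at 5×10^4 per well and preincubated 24 h at 37 °C, 5% CO2. Medium replaced with serially diluted PA, final 8–256 µg/mL, for 24 h, in triplicate. XTT reagent (0.5 mg/mL) added for 4 h at 37 °C, then absorbance read at 600 nm.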
# [18] = Toxicity in Galleria mellonella assessed as survival at 75 mg/kg measured after 4 days relative to control; type: organism-based; conditions: in vivo, time 4 day
# Method in brief: (§6)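 Acute toxicity in G. mellonella larvae following OECD guidelines: cohorts of five larvae injected starting at 25 mg/kg, retested […] on new larvae if lethality was under 40%, continuing until a toxic dose was found; incubated at 37 °C with mortality recorded daily over 4 days.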
# [19] = Toxicity in Galleria mellonella assessed as survival at 125 to 150 mg/kg measured after 4 days relative to control; type: organism-based; conditions: in vivo, dose 125-150 mg/kg, time 4 day; method in brief: as §6
# Staphylococcus aureus [20] = assay: Antibacterial activity against Methicillin-resistant Staphylococcus aureus JE2 infected in Galleria mellonella assessed as survival at 75 mg/kg measured after 4 days relative to control; type: functional; conditions: JE2, 96 h, time 4 day
# Method in brief: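 G. mellonella larvae injected with 10 µL MRSA JE2 at a pre-set infective dose (60-80% lethality within 48 h, not 100% within 24 h) into last left proleg; after 2 h, 10 µL peptide or antibiotic injected into last right proleg; larvae held at 37 °C, mortality recorded daily for 4 days; untreated infected and PBS-only larvae as controls.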
# [21] = Self assembly property of the compound assessed as zeta potential at 250 ug/mL at pH 7 measured after 2 hrs; type: physicochemical; conditions: pH 7, 2 h, dose 250 µg/ml
# Method in brief: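 Peptide self-assembled at 1 mg/mL, pH 7, annealed 2 h at 80 °C, and aged overnight. Diluted to 250 µg/mL in water; zeta potential measured at 25 °C.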
# [22] = Self assembly property of the compound assessed as width of micelles at 1 mg/ml incubated overnight by transmission electron microscopy; type: physicochemical
# Method in brief: (§7)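 Samples were dissolved at 2 mM in water, pH 7, and left at room temperature overnight. Applied to copper grids for 5 min, blotted, and negatively stained with NanoVan for 30 s. Imaged by TEM at 120 kV.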
# Staphylococcus aureus [23] = assay: Disruption of preformed biofilm in methicillin-resistant Staphylococcus aureus JE2 at MIC to 4 times MIC; type: functional, organism-based
# Staphylococcus aureus [24] = assay: Inhibition of biofilm formation in methicillin-resistant Staphylococcus aureus JE2 at MIC; type: functional, organism-based
# Acinetobacter baumannii [25] = assay: Synergistic antibacterial activity against Acinetobacter baumannii assessed as potentiation of rifampicin-induced antibacterial activity by measuring fold increase in rifampicin MIC incubated for 20 to 24 hrs by checkerboard broth microdilution assay relative to rifampicin alone; type: functional; conditions: time 20-24 hrs; method in brief: as §3
# Cell membrane [26] = assay: Induction of inner membrane permeability in methicillin-resistant Staphylococcus aureus JE2 assessed as shift in bacterial zeta potential at 40 ug/ml measured after 1 hr; type: subcellular; conditions: dose 40.0 µg/ml
# Method in brief: (§8)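 Mid-log MRSA JE2 from MHB (OD ~0.8) washed and resuspended in PBS at 5×10^7 CFU/mL, exposed to peptide at 10 × MIC for 1 h, then zeta potential measured at 25 °C; untreated cells as negative control, daptomycin and polymyxin B as reference drugs.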
# Cell membrane [27] = assay: Induction of inner membrane permeability in Escherichia coli K12 assessed as shift in bacterial zeta potential at 40 ug/ml measured after 1 hr; type: subcellular; conditions: dose 40.0 µg/ml
# [28] = Cytotoxicity against HEK293 cells assessed as cell viability up to 64 ug/ml incubated for 24 hrs by XTT assay relative to control; type: toxicity, cell-based; conditions: human, up to 64 µg/mL, read-out: Activity; method in brief: as §5
# Escherichia coli [29] = assay: Ratio of MIC for Escherichia coli K12 at pH 5.5 to MIC for Escherichia coli K12 at pH 7.0
# Staphylococcus aureus [30] = assay: Ratio of MIC for methicillin-resistant Staphylococcus aureus JE2 at pH 5.5 to MIC for methicillin-resistant Staphylococcus aureus JE2 at pH 7.0
# Staphylococcus aureus [31] = assay: Antibacterial activity against methicillin resistant Staphylococcus aureus JE2 assessed as fold increase in MIC after 5 days by broth microdilution method relative to MIC before 5 days; type: functional; conditions: time 5 day
# [32] = Hemolytic activity in human red blood cells assessed as hemolysis at 8 ug/ml incubated for 60 min relative to control; type: toxicity, cell-based, Erythrocyte; conditions: at 8 µg/mL, read-out: Activity
# Method in brief: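 Washed human RBCs at 0.25×10^8 cells/mL final in PBS, mixed with PA (stocks 16–1024 µg/mL, equal volume). Shaken 10 min, then incubated 60 min at 37 °C, 5% CO2. Cells pelleted at 1000 × g; supernatant hemoglobin read at OD405. 5% Triton X-100 taken as 100% hemolysis; water as negative control.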
# [33] = Self assembly property of the compound assessed as formation of micelles at 1 mg/ml incubated overnight by transmission electron microscopy; type: physicochemical; method in brief: as §7
# Escherichia coli [34] = assay: Synergistic antibacterial activity against Escherichia coli K12 assessed as potentiation of rifampicin-induced antibacterial activity by measuring fold increase in rifampicin MIC incubated for 20 to 24 hrs by checkerboard broth microdilution assay relative to rifampicin alone; type: functional; conditions: time 20-24 hrs; method in brief: as §3
# Cell membrane [35] = assay: Induction of inner membrane permeability in Escherichia coli K12 assessed as shift in bacterial zeta potential at 80 ug/ml measured after 1 hr; type: subcellular; conditions: dose 80.0 µg/ml
# Cell membrane [36] = assay: Induction of inner membrane permeability in methicillin-resistant Staphylococcus aureus JE2 assessed as shift in bacterial zeta potential at 80 ug/ml measured after 1 hr; type: subcellular; conditions: dose 80.0 µg/ml; method in brief: as §8
SMILES,Retention_time [1] [min],MIC (Acinetobacter baumannii [2]) [µg/mL],MIC (Escherichia coli [3]) [µg/mL],MIC (Staphylococcus aureus [4]) [µg/mL],MIC (Staphylococcus aureus [5]) [µg/mL],MIC (Staphylococcus aureus [6]) [µg/mL],fractional inhibitory concentration index (FICI) (Escherichia coli [7]),fractional inhibitory concentration index (FICI) (Acinetobacter baumannii [8]),Activity (Cell membrane [9]),Activity (Cell membrane [10]),Activity (HEK293),Activity [21] [mV],fold change (FC) (Acinetobacter baumannii [25]),viability at 24 h [28] [%],further results
CCCCCCCCCCCCCCCCN[C@@H](CCCCN)C(=O)N[C@@H](CCCNC(=N)N)C(=O)N[C@@H](CCCCN)C(=O)N[C@@H](CCCNC(=N)N)C(=O)O,13.8,8,4,4,8,8,0.62,0.75,inactive,Active,Non-Toxic,15,2,100,Activity (Staphylococcus aureus [11]): Active; Activity (Staphylococcus aureus [12]): Active; Activity (Staphylococcus aureus [13]): Active; Activity (Escherichia coli [14]): Active; Activity (Escherichia coli [15]): Active; Activity (Escherichia coli [16]): Active; Activity (Staphylococcus aureus [17]): Active; survival at 96 h [18]: 100%; survival at 96 h [19]: 80%; survival at 75 mg/kg (Staphylococcus aureus [20]): 60%; Activity [22]: 7 nm; Activity (Staphylococcus aureus [23]): inactive; inhibition (Staphylococcus aureus [24]): Active; Activity (Cell membrane [26]): Active; Activity (Cell membrane [27]): Active; Ratio (Escherichia coli [29]): > 1; Ratio (Staphylococcus aureus [30]): > 1
CCCCCCCCCCCCCCCCN[C@@H](C)C(=O)N[C@@H](C)C(=O)N[C@@H](C)C(=O)N[C@@H](CCCCN)C(=O)N[C@@H](CCCNC(=N)N)C(=O)N[C@@H](CCCCN)C(=O)N[C@@H](CCCNC(=N)N)C(=O)O (H-[X2]AAKRKR-OH),14.3,4,8,8,8,8,0.62,0.75,inactive,Active,Non-Toxic,10.8,2,100,"fold change (FC) (Staphylococcus aureus [31]): 2; hemolysis at 1 h, 8 ug/ml [32]: 33.3%; Activity [33]: Active; fold change (FC) (Escherichia coli [34]): 8; Activity (Cell membrane [35]): Active; Activity (Cell membrane [36]): Active"
